pIC50: −log10 of the molar value. Calls of active or inactive are those of the source. The calls are words filed in the database; no cut-off is given here.
Key:
MV4-11 [1] = test: Antiproliferative activity against human MV4-11 cells measured after 72 hrs by Celltiter-Glo assay; assay type: functional, cell-based; settings: MV4-11, 72 h
K562 = test: Antiproliferative activity against human K562 cells measured after 72 hrs by Celltiter-Glo assay; assay type: functional, cell-based; settings: K562, 72 h
HL-60 = test: Antiproliferative activity against human HL60 cells measured after 72 hrs by Celltiter-Glo assay; assay type: functional, cell-based; settings: HL-60, 72 h
PBMC = test: Cytotoxicity against human PBMC cells measured after 72 hrs by Celltiter-Glo assay; assay type: ADME, cell-based
MV4-11 [2] = test: Cell cycle arrest in human MV4-11 cells assessed as accumulation at G0/G1 phase at 0.15 uM after 24 hrs by propidium iodide/RNase A staining based FACScalibur flow cytometry analysis (reference value: 50.04 %); assay type: functional
MV4-11 [3] = test: Cell cycle arrest in human MV4-11 cells assessed as accumulation at S phase at 0.15 uM after 24 hrs by propidium iodide/RNase A staining based FACScalibur flow cytometry analysis (reference value: 29.92 %); assay type: functional
MV4-11 [4] = test: Cell cycle arrest in human MV4-11 cells assessed as accumulation at G2/M phase at 0.15 uM after 24 hrs by propidium iodide/RNase A staining based FACScalibur flow cytometry analysis (reference value: 10.58 %); assay type: functional
MV4-11 [5] = test: Cell cycle arrest in human MV4-11 cells assessed as accumulation at G0/G1 phase at 0.3 uM after 24 hrs by propidium iodide/RNase A staining based FACScalibur flow cytometry analysis (reference value: 50.04 %); assay type: functional
MV4-11 [6] = test: Cell cycle arrest in human MV4-11 cells assessed as accumulation at S phase at 0.3 uM after 24 hrs by propidium iodide/RNase A staining based FACScalibur flow cytometry analysis (reference value: 29.92 %); assay type: functional
MV4-11 [7] = test: Cell cycle arrest in human MV4-11 cells assessed as accumulation at G2/M phase at 0.3 uM after 24 hrs by propidium iodide/RNase A staining based FACScalibur flow cytometry analysis (reference value: 10.58 %); assay type: functional
MV4-11 [8] = test: Cell cycle arrest in human MV4-11 cells assessed as accumulation at G0/G1 phase at 0.6 uM after 24 hrs by propidium iodide/RNase A staining based FACScalibur flow cytometry analysis (reference value: 50.04 %); assay type: functional
MV4-11 [9] = test: Cell cycle arrest in human MV4-11 cells assessed as accumulation at S phase at 0.6 uM after 24 hrs by propidium iodide/RNase A staining based FACScalibur flow cytometry analysis (reference value: 29.92 %); assay type: functional
MV4-11 [10] = test: Cell cycle arrest in human MV4-11 cells assessed as accumulation at G2/M phase at 0.6 uM after 24 hrs by propidium iodide/RNase A staining based FACScalibur flow cytometry analysis (reference value: 10.58 %); assay type: functional
MV4-11 [11] = test: Induction of apoptotic cell death in human MV4-11 cells at 0.3 uM after 24 hrs by DAPI-based TUNEL assay; assay type: functional
Outline: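 MV4-11 cells held at 0.3 μM for 24 h, then processed with a one-step TUNEL kit. DNA counterstained with DAPI. Green apoptotic cells seen by fluorescence microscopy, excitation 450−500 nm, emission 515−565 nm.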

MV4-11 [12] = test: Induction of apoptosis in human MV4-11 cells assessed as decrease in FLT3 expression after 24 hrs by Western blot analysis; assay type: functional, cell-based
Outline: (§1)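 MV4-11 cells (RPMI-1640, 10% FBS, 37 °C, 5% CO2) exposed 24 h to 0.15, 0.3 or 0.6 μM. Lysed in RIPA buffer, protein measured by BCA, 40 μg run on SDS-PAGE and blotted to nitrocellulose. Primary antibodies overnight at 4 °C, HRP anti-rabbit IgG secondary 1 h at rt. Bands detected by ECL.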

MV4-11 [13] = test: Induction of apoptosis in human MV4-11 cells assessed as decrease in phosphorylated-FLT3 expression after 24 hrs by Western blot analysis; assay type: functional, cell-based; outline: as §1
MV4-11 [14] = test: Induction of apoptosis in human MV4-11 cells assessed as decrease in c-kit expression after 24 hrs by Western blot analysis; assay type: functional, cell-based; outline: as §1
MV4-11 [15] = test: Cell cycel arrest in human MV4-11 cells assessed as decrease in CDK2 expression at 0.15 to 0.6 uM after 24 hrs by Western blot analysis; assay type: functional, cell-based; outline: as §1

SMILES	pIC50 (MV4-11 [1])	pIC50 (K562)	pIC50 (HL-60)	pIC50 (PBMC)	also measured
COc1ccc2[nH]cc(-c3cnc(N(C)[C@@H]4C[C@H]5O[C@@](C)([C@@H]4OC)n4c6ccccc6c6c7c(c8c9cc(Br)ccc9n5c8c64)C(=O)NC7)s3)c2c1	6.29	< 5.00	< 5.00	< 5.00	–
CO[C@@H]1[C@H](N(C)c2ncc(-c3c[nH]c4ccc(Cl)cc34)s2)C[C@H]2O[C@]1(C)n1c3ccccc3c3c4c(c5c6cc(Cl)ccc6n2c5c31)C(=O)NC4	6.23	< 5.00	< 5.00	< 5.00	–
CO[C@@H]1[C@H](N(C)c2ncc(-c3c[nH]c4ccc(Cl)cc34)s2)C[C@H]2O[C@]1(C)n1c3ccccc3c3c4c(c5c6ccccc6n2c5c31)C(=O)NC4	6.38	< 5.00	< 5.00	< 5.00	–
CO[C@@H]1[C@H](N(C)c2ncc(-c3c[nH]c4ccc(Cl)cc34)s2)C[C@H]2O[C@]1(C)n1c3ccccc3c3c4c(c5c6cc(Br)ccc6n2c5c31)C(=O)NC4	6.15	< 5.00	< 5.00	< 5.00	–
CO[C@@H]1[C@H](N(C)c2ncc(-c3c[nH]c4ccc(Br)cc34)s2)C[C@H]2O[C@]1(C)n1c3ccccc3c3c4c(c5c6cc(Br)ccc6n2c5c31)C(=O)NC4	6.41	< 5.00	< 5.00	< 5.00	–
CO[C@@H]1[C@H](N(C)c2ncc(-c3c[nH]c4ccccc34)s2)C[C@H]2O[C@]1(C)n1c3ccccc3c3c4c(c5c6cc(Cl)ccc6n2c5c31)C(=O)NC4	6.25	< 5.00	< 5.00	< 5.00	–
CO[C@@H]1[C@H](N(C)c2ncc(-c3c[nH]c4ccccc34)s2)C[C@H]2O[C@]1(C)n1c3ccccc3c3c4c(c5c6cc(Br)ccc6n2c5c31)C(=O)NC4	6.44	< 5.00	< 5.00	< 5.00	–
COc1ccc2[nH]cc(-c3cnc(N(C)[C@@H]4C[C@H]5O[C@@](C)([C@@H]4OC)n4c6ccccc6c6c7c(c8c9ccccc9n5c8c64)C(=O)NC7)s3)c2c1	6.44	< 5.00	< 5.00	< 5.00	–
CO[C@@H]1[C@H](N(C)c2ncc(-c3c[nH]c4ccccc34)s2)C[C@H]2O[C@]1(C)n1c3ccccc3c3c4c(c5c6ccccc6n2c5c31)C(=O)NC4	6.40	< 5.00	< 5.00	< 5.00	–
CO[C@@H]1[C@H](N(C)c2ncc(-c3c[nH]c4ccc(F)cc34)s2)C[C@H]2O[C@]1(C)n1c3ccccc3c3c4c(c5c6ccccc6n2c5c31)C(=O)NC4	6.29	< 5.00	< 5.00	< 5.00	–
CO[C@@H]1[C@H](N(C)c2ncc(-c3c[nH]c4ccc(F)cc34)s2)C[C@H]2O[C@]1(C)n1c3ccccc3c3c4c(c5c6cc(Br)ccc6n2c5c31)C(=O)NC4	6.02	< 5.00	< 5.00	< 5.00	–
CO[C@@H]1[C@H](N(C)c2ncc(-c3c[nH]c4ccc(Br)cc34)s2)C[C@H]2O[C@]1(C)n1c3ccccc3c3c4c(c5c6ccccc6n2c5c31)C(=O)NC4	6.39	< 5.00	< 5.00	< 5.00	–
CO[C@@H]1[C@H](N(C)c2ncc(-c3c[nH]c4ccc(Br)cc34)s2)C[C@H]2O[C@]1(C)n1c3ccccc3c3c4c(c5c6cc(Cl)ccc6n2c5c31)C(=O)NC4	6.37	< 5.00	< 5.00	< 5.00	–
CO[C@@H]1[C@H](N(C)c2ncc(-c3c[nH]c4ccc(F)cc34)s2)C[C@H]2O[C@]1(C)n1c3ccccc3c3c4c(c5c6cc(Cl)ccc6n2c5c31)C(=O)NC4	6.49	< 5.00	< 5.00	< 5.00	Activity (MV4-11 [2]): 60.59%; Activity (MV4-11 [3]): 20.19%; Activity (MV4-11 [4]): 10.04%; Activity (MV4-11 [5]): 72.68%; Activity (MV4-11 [6]): 9.23%; Activity (MV4-11 [7]): 6.6%; Activity (MV4-11 [8]): 87.75%; Activity (MV4-11 [9]): 10.18%; Activity (MV4-11 [10]): 0.45%; Activity (MV4-11 [11]): Active; Activity (MV4-11 [12]): Dose-dependent effect; Activity (MV4-11 [13]): Dose-dependent effect; Activity (MV4-11 [14]): Dose-dependent effect; Activity (MV4-11 [15]): Active
COc1ccc2[nH]cc(-c3cnc(N(C)[C@@H]4C[C@H]5O[C@@](C)([C@@H]4OC)n4c6ccccc6c6c7c(c8c9cc(Cl)ccc9n5c8c64)C(=O)NC7)s3)c2c1	6.36	< 5.00	< 5.00	< 5.00	–

From ChEMBL document CHEMBL4373701, “Semisynthetic Derivatives of Fradcarbazole A and Their Cytotoxicity against Acute Myeloid Leukemia Cell Lines” (J Nat Prod, 2019)
